This is an account of results in ChEMBL document CHEMBL1125869, “Calcium-independent phosphodiesterase inhibitors as putative antidepressants: [3-(bicycloalkyloxy)-4-methoxyphenyl]-2-imidazolidinones” (J Med Chem, 1991).

The species entered for assay [1] is Mus musculus. The assay is described as follows: Minimum effective peroral dose (MED) in mouse forced-swim test. The note with it: po, read-out: MED. It is filed as functional. The procedure, abridged:
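Mice dosed orally, with compound in vehicle at 1 mL/100 g. One hour later they were placed in water at 25 °C. After 2 min habituation, immobility was rated ten times at 30-s intervals and expressed as percent of control. At least four half-log-spaced doses were given, with nine mice per dose. MED was the lowest dose giving a statistically significant decrease in immobility.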

Assay [2] deals with T1, Phosphodiesterase 4 (Rattus norvegicus, UniProt P14270+P14646+P14644+P54748). Description: Inhibition of [3H]- rolipram binding to rat cerebral cortex membranes. It is filed as cell membranes, Membrane. The procedure, abridged: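 Cerebral cortex membranes homogenized in ice-cold 50 mM Tris-HCl pH 8.0 with 1.2 mM MgCl2, spun at 30000g for 20 min at 4 °C, washed once and resuspended at 0.5 mg protein/mL. (±)-[3H]rolipram at 2 nM final, 30 min at 25 °C, triplicates per concentration. Nonspecific binding defined with Ro 20-1724 (10 μM). Filtration, then scintillation counting. IC50 taken from semilog plots over several log concentrations.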

Assay [3] concerns the target T1, Phosphodiesterase 4. Description: Inhibition of calcium-independent Phosphodiesterase 4. Format: protein assay. An outline of the steps: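 Enzyme taken from the 105000g supernatant of female Sprague-Dawley rat cerebral cortex and separated from the calcium-dependent form on Sephadex G-200. Substrate was 1.0 μM [3H]cAMP in Tris-HCl pH 7.5/MgCl2, run in triplicate for 8 min at 37 °C and stopped by heat. [3H]5'-AMP was separated on boronate affinity gel and counted. IC50 came from semilog plots over three log concentrations in triplicate.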

For assay [4], the system named is Mus musculus. Description: Reversal of reserpine-induced hypothermia in mice by intraperitoneal dose. It is filed as functional. As to conditions: ip, read-out: MED. An outline of the steps:
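Individually housed mice at 20 °C received reserpine 2 mg/kg sc 18 h before test. Rectal temperature was measured before and 1 h after dosing with test drug in 5% DMSO/5% Emulphor 620/90% saline. At least four half-log-spaced doses were given, with nine mice per dose. MED was the dose giving a statistically significant temperature increase.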

In general, IC50 refers to the midpoint of a concentration-inhibition curve. Consider `COc1ccc(C2CNC(=O)N2C)cc1OC1CC2C3CCC(C3)C12` (stereo not given), for which, in the assay filed under Mus musculus [1], the minimal effective dose is above 32 mg/kg. Also, the IC50 is 100 nM at Phosphodiesterase 4 [2] and 3100 nM at Phosphodiesterase 4 [3].

For the compound `COc1ccc(C2CNC(=O)N2C)cc1OC1CC2CCC1CC2` (stereo not given), the minimal effective dose in the assay with Mus musculus [4] is above 3200 µg/kg. In addition, the 50% inhibitory concentration (IC50) worked out at 81 nM at Phosphodiesterase 4 [2] and 2500 nM on Phosphodiesterase 4 [3].

On to `COc1ccc(C2CNC(=O)N2C)cc1OC1CC2C3CCC(C3)C2C1` (stereo not given), for which the minimal effective dose in the assay on Mus musculus [4] was 3200 µg/kg; in the assay listed under Mus musculus [1], above 32 mg/kg. In addition, the figures for the IC50 on Phosphodiesterase 4 [2] and on Phosphodiesterase 4 [3] were above 100 nM and 1400 nM, respectively.

As for `COc1ccc(C2CNC(=O)N2C)cc1OC1CC2CCC(C2)C1` (stereo not given), the minimal effective dose in the assay on Mus musculus [4] is above 3200 µg/kg; in the assay listed under Mus musculus [1], above 32 mg/kg. The IC50 is above 100 nM at Phosphodiesterase 4 [2] and 2400 nM on Phosphodiesterase 4 [3].

For `COc1ccc(C2CNC(=O)N2C)cc1O[C@H]1CC2CC1C1CCCC21` (stereo not given in full), the minimal effective dose in the assay with Mus musculus [4] came out at 320 µg/kg; in the assay listed under Mus musculus [1], 32 mg/kg.

With `COc1ccc(C2CNC(=O)N2C)cc1O[C@H]1CC2CCC1C2` (stereo not given in full), the results for the minimal effective dose in the assay with Mus musculus [4] and in the assay filed under Mus musculus [1] were 1000 µg/kg and above 32 mg/kg, respectively.

As for `COc1ccc(C2CNC(=O)N2C)cc1O[C@@H]1CC2CCC1C2` (stereo not given in full), the figures for the minimal effective dose in the assay on Mus musculus [4] and in the assay listed under Mus musculus [1] were 0.03 µg/kg and 1 mg/kg, respectively. Also, the concentration for half-maximal inhibition (IC50) at Phosphodiesterase 4 [2] was 2.6 nM; on Phosphodiesterase 4 [3], 220 nM.

On to `COc1ccc(C2CNC(=O)N2C)cc1O[C@@H]1CC2CC1C1CCCC21` (stereo not given in full), for which the values for the minimal effective dose with Mus musculus [4] and in the assay listed under Mus musculus [1] were 320 µg/kg and 10 mg/kg, respectively. In addition, the IC50 was determined as 10 nM at Phosphodiesterase 4 [2] and 490 nM at Phosphodiesterase 4 [3].

Take `COc1ccc(C2CNC(=O)N2C)cc1O[C@@H]1CC2CC1c1ccccc12` (stereo not given in full): the figures for the minimal effective dose in the assay on Mus musculus [4] and in the assay filed under Mus musculus [1] were 1000 µg/kg and above 32 mg/kg, respectively. In addition, the IC50 on Phosphodiesterase 4 [2] was 21 nM; on Phosphodiesterase 4 [3] it was 290 nM.

Take `COc1ccc(C2CNC(=O)N2C)cc1OC1C2CC3CC(C2)CC1C3` (stereo not given): the minimal effective dose in the assay with Mus musculus [4] is 3200 µg/kg; in the assay filed under Mus musculus [1], above 32 mg/kg. Further, the IC50 on Phosphodiesterase 4 [2] is above 100 nM; at Phosphodiesterase 4 [3], 11000 nM.

With `COc1ccc(C2CNC(=O)N2C)cc1OC1CC2C=CC1C2` (stereo not given), the minimal effective dose with Mus musculus [4] came to 100 µg/kg; in the assay filed under Mus musculus [1], 0.1 mg/kg. Further, the results for the IC50 at Phosphodiesterase 4 [2] and at Phosphodiesterase 4 [3] were 3.1 nM and 130 nM, respectively.

In the case of `COc1ccc(C2CNC(=O)C2)cc1OC1CCCC1` (stereo not given) [ROLIPRAM], the minimal effective dose in the assay on Mus musculus [4] was determined as 0.1 µg/kg; in the assay listed under Mus musculus [1], 1.8 mg/kg.
